Measured values from ChEMBL document CHEMBL4257453, “Identification of karanjin isolated from the Indian beech tree as a potent CYP1 enzyme inhibitor with cellular efficacy via screening of a natural product repository” (Medchemcomm, 2018).

Assays:
[1] = target: CYP2C9 (Homo sapiens, UniProt P11712); test: Inhibition of recombinant human CYP2C9 expressed in baker's yeast-derived microsomes (Sacchrosomes) at 10 uM using 3-cyano-7-ethoxycoumarin substrate by EROD assay relative to control; type: ADME; conditions: probe 3-cyano-7-ethoxycoumarin
Sequence of CYP2C9 (P11712 whole entry, canonical isoform): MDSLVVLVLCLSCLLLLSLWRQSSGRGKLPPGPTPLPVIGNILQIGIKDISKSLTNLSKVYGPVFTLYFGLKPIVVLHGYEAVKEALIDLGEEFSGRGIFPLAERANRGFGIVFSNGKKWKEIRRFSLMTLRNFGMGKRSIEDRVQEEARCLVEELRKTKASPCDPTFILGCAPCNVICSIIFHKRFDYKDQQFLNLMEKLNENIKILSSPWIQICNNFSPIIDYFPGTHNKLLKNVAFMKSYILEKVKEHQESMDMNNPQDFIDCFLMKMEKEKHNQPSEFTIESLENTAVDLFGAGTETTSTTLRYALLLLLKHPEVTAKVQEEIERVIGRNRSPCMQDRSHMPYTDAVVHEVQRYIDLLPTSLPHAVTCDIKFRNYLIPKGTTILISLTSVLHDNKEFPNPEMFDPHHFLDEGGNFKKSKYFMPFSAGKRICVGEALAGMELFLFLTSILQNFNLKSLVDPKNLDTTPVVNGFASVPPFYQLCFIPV
Outline: (§1)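 Yeast microsomes carrying recombinant CYP (Sacchrosomes). […] Substrates per isoform are 7-ethoxyresorufin, 3-cyano-7-ethoxycoumarin, EOMCC or dibenzylfluorescein, read as endpoint fluorescence. Background from compound-only wells without enzyme is subtracted. Independent triplicate runs; α-naphthoflavone positive control.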

[2] = target: CYP2D6 (Homo sapiens, UniProt P10635); test: Inhibition of recombinant human CYP2D6 expressed in baker's yeast-derived microsomes (Sacchrosomes) at 10 uM using 7-ethoxy-methyloxy-3-cyanocoumarin substrate by EROD assay relative to control; type: ADME; conditions: probe 7-ethoxy-methyloxy-3-cyanocoumarin; outline: as §1
Sequence of CYP2D6 (P10635 whole entry): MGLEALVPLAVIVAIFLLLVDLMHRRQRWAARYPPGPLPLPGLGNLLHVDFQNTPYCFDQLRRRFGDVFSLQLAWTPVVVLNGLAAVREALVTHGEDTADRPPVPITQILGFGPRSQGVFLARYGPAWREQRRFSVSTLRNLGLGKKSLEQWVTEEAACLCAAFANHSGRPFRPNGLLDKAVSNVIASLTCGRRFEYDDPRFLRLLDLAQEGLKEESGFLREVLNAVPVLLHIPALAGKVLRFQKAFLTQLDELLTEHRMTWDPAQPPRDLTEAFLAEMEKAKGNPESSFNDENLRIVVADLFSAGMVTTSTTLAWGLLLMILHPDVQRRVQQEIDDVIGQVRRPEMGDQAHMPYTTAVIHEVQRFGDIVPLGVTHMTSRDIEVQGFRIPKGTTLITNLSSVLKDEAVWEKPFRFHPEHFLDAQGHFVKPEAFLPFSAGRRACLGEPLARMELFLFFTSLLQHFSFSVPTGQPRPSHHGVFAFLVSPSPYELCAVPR

[3] = target: Cytochrome P450 3A4 (Homo sapiens, UniProt P08684); test: Inhibition of human recombinant CYP3A4 expressed in HEK293 cells using dibenzylfluorescein substrate substrate preincubated for 30 mins followed by substrate addition and measured after 60 mins by fluorescence assay relative to control; type: ADME, cell-based
Sequence of Cytochrome P450 3A4 (P08684 whole entry): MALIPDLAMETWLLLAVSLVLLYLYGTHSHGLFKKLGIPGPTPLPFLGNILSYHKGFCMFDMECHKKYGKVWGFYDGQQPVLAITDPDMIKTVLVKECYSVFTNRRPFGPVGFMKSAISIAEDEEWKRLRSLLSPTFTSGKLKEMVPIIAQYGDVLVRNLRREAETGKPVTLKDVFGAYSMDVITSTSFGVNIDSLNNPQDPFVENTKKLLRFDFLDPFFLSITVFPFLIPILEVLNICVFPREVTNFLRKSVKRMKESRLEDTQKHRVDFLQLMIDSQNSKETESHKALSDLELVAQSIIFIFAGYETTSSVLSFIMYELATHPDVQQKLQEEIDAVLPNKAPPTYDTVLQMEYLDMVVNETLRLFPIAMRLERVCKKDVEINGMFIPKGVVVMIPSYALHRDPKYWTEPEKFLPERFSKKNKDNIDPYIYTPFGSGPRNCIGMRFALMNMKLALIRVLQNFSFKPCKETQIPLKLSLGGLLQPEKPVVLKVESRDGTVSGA
Outline: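 HEK293 cells adapted to suspension and transiently transfected with pcDNA3.1 plasmids carrying the individual CYP; 100×10^3 cells per well in triplicate. Fluorogenic substrate is then added at 5 μM and fluorescence read for 60 min.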

[4] = target: Cytochrome P450 2C9 (Homo sapiens, UniProt P11712); test: Inhibition of human recombinant CYP2C9 expressed in HEK293 cells using 3-cyano-7-ethoxycoumarin substrate substrate preincubated for 30 mins followed by substrate addition and measured after 60 mins by fluorescence assay relative to control; type: ADME, cell-based
Sequence of Cytochrome P450 2C9 (P11712 whole entry): as the sequence (P11712 whole entry, canonical isoform) above
Outline: (§2)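 HEK293 cells adapted to suspension and transiently transfected with pcDNA3.1 plasmids carrying the individual CYP; 100×10^3 cells per well in triplicate. […] Fluorogenic substrate is then added at 5 μM and fluorescence read for 60 min.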

[5] = target: T1, CYP1A1 (Homo sapiens, UniProt P04798); test: Inhibition of recombinant human CYP1A1 expressed in baker's yeast-derived microsomes (Sacchrosomes) at 10 uM using 7-ethoxyresorufin substrate by EROD assay relative to control; conditions: probe 7-ethoxyresorufin
T1 sequence (P04798 whole entry): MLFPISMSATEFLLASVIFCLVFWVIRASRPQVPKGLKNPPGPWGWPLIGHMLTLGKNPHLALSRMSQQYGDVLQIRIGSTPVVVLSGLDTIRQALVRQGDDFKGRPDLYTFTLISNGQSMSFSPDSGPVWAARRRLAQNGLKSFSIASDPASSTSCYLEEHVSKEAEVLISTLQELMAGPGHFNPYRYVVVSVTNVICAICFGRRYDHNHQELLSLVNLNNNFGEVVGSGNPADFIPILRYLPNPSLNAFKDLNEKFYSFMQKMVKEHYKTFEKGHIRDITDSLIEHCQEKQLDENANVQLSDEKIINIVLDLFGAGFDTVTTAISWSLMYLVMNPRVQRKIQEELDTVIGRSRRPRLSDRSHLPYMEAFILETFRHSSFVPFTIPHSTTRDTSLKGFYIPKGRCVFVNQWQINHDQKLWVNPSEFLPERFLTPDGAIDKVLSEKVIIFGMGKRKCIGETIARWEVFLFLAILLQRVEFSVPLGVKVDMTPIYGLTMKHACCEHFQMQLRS
Outline: (§3)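 Yeast microsomes carrying recombinant CYP (Sacchrosomes). Substrates per isoform are 7-ethoxyresorufin, 3-cyano-7-ethoxycoumarin, EOMCC or dibenzylfluorescein, read as endpoint fluorescence. Background from compound-only wells without enzyme is subtracted. Independent triplicate runs; α-naphthoflavone positive control.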

[6] = target: CYP2C19 (Homo sapiens, UniProt P33261); test: Inhibition of recombinant human CYP2C19 expressed in baker's yeast-derived microsomes (Sacchrosomes) at 10 uM using 3-cyano-7-ethoxycoumarin substrate by EROD assay relative to control; type: ADME; conditions: probe 3-cyano-7-ethoxycoumarin; outline: as §1
Sequence of CYP2C19 (P33261 whole entry): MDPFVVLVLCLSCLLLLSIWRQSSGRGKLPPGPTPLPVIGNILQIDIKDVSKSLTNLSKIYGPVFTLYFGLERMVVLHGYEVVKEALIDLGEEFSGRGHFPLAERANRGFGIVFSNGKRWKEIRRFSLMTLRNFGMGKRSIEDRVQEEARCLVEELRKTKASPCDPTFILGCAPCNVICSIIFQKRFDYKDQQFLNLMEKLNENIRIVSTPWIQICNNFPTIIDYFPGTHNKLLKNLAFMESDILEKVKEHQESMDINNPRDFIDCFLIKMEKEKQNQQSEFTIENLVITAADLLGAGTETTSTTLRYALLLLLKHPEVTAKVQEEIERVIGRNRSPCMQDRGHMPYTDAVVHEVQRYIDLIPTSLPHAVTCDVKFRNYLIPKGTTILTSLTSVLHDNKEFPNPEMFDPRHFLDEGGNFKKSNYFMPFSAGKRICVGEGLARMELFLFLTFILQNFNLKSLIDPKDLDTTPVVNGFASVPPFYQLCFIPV

[7] = target: CYP3A4 (Homo sapiens, UniProt P08684); test: Inhibition of recombinant human CYP3A4 expressed in baker's yeast-derived microsomes (Sacchrosomes) at 10 uM using dibenzylfluorescein substrate by EROD assay relative to control; type: ADME; conditions: probe dibenzylfluorescein; outline: as §1
Sequence of CYP3A4 (P08684 whole entry): as the sequence (P08684 whole entry) above

[8] = target: Cytochrome P450 2D6 (Homo sapiens, UniProt P10635); test: Inhibition of human recombinant CYP2D6 expressed in HEK293 cells using 7-ethoxy-methyloxy-3-cyanocoumarin substrate substrate preincubated for 30 mins followed by substrate addition and measured after 60 mins by fluorescence assay relative to control; type: ADME, cell-based; outline: as §2
Sequence of Cytochrome P450 2D6 (P10635 whole entry): as the sequence (P10635 whole entry) above

[9] = organism: Homo sapiens; test: Selectivity index, ratio of IC50 for inhibition of human recombinant CYP1B1 expressed in HEK293 cells by fluorescence assay to IC50 for inhibition of human recombinant CYP1A1 expressed in HEK293 cells by fluorescence assay; type: cell-based
Outline: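 HEK293 suspension cells transiently transfected with pcDNA3.1/CYP1B1 or pcDNA3.1/CYP1A1, 100×10^3 cells per well in triplicate. Compound (1 nM to 30 μM) preincubated 30 min at 37 °C, 8% CO2. 7-Ethoxyresorufin then added at 5 μM, and resorufin fluorescence (EROD) read over 60 min. IC50 taken from concentration-response for each isoform; index = CYP1B1 IC50 / CYP1A1 IC50.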

[10] = target: T1, CYP1A1; test: Inhibition of human recombinant CYP1A1 expressed in HEK293 cells at 10 uM using 7-ethoxyresorufin substrate preincubated for 30 mins followed by substrate addition and measured after 60 mins by fluorescence assay relative to control; type: cell-based; conditions: HEK293 cells expressing human recombinant CYP1A1, probe 7-ethoxyresorufin; outline: as §2
[11] = target: T2, Cytochrome P450 1A1 (Homo sapiens, UniProt P04798); test: Inhibition of human recombinant CYP1A1 expressed in HEK293 cells using 7-ethoxyresorufin substrate preincubated for 30 mins followed by substrate addition and measured after 60 mins by fluorescence assay relative to control; type: cell-based; outline: as §2
T2 sequence (P04798 whole entry): T1 sequence (P04798 whole entry)

[12] = target: T3, CYP1A2 (Homo sapiens, UniProt P05177); test: Inhibition of recombinant human CYP1A2 expressed in baker's yeast-derived microsomes (Sacchrosomes) at 10 uM using 3-cyano-7-ethoxycoumarin substrate by EROD assay relative to control; type: ADME; conditions: probe 3-cyano-7-ethoxycoumarin; outline: as §3
T3 sequence (P05177 whole entry): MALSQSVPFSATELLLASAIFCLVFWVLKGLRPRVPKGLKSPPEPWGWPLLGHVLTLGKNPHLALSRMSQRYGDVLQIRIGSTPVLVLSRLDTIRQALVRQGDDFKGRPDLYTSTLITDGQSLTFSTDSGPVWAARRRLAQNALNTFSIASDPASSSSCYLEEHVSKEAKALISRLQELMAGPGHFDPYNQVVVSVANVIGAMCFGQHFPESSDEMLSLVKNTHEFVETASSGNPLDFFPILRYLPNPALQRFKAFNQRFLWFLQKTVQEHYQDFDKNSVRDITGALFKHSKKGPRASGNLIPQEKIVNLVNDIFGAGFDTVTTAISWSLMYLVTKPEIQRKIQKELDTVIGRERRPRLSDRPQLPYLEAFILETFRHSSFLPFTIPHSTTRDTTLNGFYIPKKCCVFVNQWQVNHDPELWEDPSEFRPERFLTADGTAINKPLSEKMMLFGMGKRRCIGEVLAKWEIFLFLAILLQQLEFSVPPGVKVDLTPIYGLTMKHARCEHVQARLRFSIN

SMILES	inhibition at 10 µM [1] [%]	inhibition at 10 µM [2] [%]	IC50 [3] [nM]	IC50 [4] [nM]	inhibition at 10 µM [5] [%]	inhibition at 10 µM [6] [%]	inhibition at 10 µM [7] [%]	IC50 [8] [nM]	Ratio IC50 [9]	inhibition at 1 h, 10 µM [10] [%]	IC50 [11] [nM]	Ki [11] [nM]	inhibition at 10 µM [12] [%]
COc1c2ccoc2cc2oc(=O)ccc12 [BERGAPTEN]	4	9	> 10000	> 10000	68	5	3	> 10000	192	91	80	60	73
COc1c2ccoc2c(OC)c2oc(=O)ccc12 [ISOPIMPINELLIN]	0	0	> 10000	> 10000	71	0	0	> 10000	319	91	20	12	62
